Laboratory results from ChEMBL document CHEMBL1124645, “Minimum-structure enkephalin analogues incorporating L-tyrosine, D(or L)-phenylalanine, and a diamine spacer” (J Med Chem, 1989).

Experiments:
[1] = species: Cavia porcellus; assay: Ability to display a naloxone-reversible inhibition of electrically induced contractions in GPI by Morphine at 0.1 uM; type: functional
Method in brief: (§1)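 Hartley male guinea pigs (400–450 g); 3–4-cm segments of terminal ileum in a 3.5-mL Krebs bath at 37 ± 0.5 °C, gassed with 95% O2-5% CO2. […] Each was tested at least twice per preparation. Results are the average of at least three ilea from different animals.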

[2] = species: Cavia porcellus; assay: Inhibitory activity in guinea pig ileum tissue in the absence and presence of 10 nM naloxone; type: functional
[3] = species: Cavia porcellus; assay: Ability to display a naloxone-reversible inhibition of electrically induced contractions in GPI in the presence of 1.0 uM bestatin at concentration 10 e-6 M; type: functional
[4] = species: Cavia porcellus; assay: Ability to display a naloxone-reversible inhibition of electrically induced contractions in GPI by Morphine at 0.5 uM; type: functional
[5] = species: Cavia porcellus; assay: Percentage inhibition of compound against morphine at 10 e-7 M in guinea pig ileum tissue; type: functional; method in brief: as §1
[6] = species: Cavia porcellus; assay: Ability to display a naloxone-reversible inhibition of electrically induced contractions in GPI in the presence of 1 uM bestatin at concentration 2 uM

| SMILES | Inhibition [1] | Relative potency [1] | Ke [2] | Inhibition [3] | Inhibition [4] | inhibition at 0.1 µM [5] | Inhibition [6] |
| --- | --- | --- | --- | --- | --- | --- | --- |
| CC(=O)N[C@H](Cc1ccccc1)C(=O)NCCC(C)(C)NC(=O)C(N)Cc1ccc(O)cc1 (some centres not stated) | 40% | 0.22 | 3.3 nM | 53% |  |  |  |
| N[C@@H](Cc1ccccc1)C(=O)NCCNC(=O)[C@@H](N)Cc1ccc(O)cc1 |  |  |  | 12% | 49.5% |  |  |
| N[C@H](Cc1ccccc1)C(=O)NCCNC(=O)[C@@H](N)Cc1ccc(O)cc1 |  |  |  | 8% |  | 49.5% |  |
| CC(=O)NC(Cc1ccccc1)C(=O)NC(C)(C)CNC(=O)C(N)Cc1ccc(O)cc1 (stereo in doubt) |  |  |  | 16.3% |  | 47% |  |
| CC(=O)N[C@H](Cc1ccccc1)C(=O)NCCNC(=O)C(N)Cc1ccc(O)cc1 (some centres not stated) |  | 1.6 | 4 nM | 89.5% |  | 40% |  |
| CC(=O)NC(Cc1ccccc1)C(=O)NCCC(C)(C)NC(=O)C(N)Cc1ccc(O)cc1 (stereo in doubt) | 47% | 0.052 | 2.1 nM | 50.5% |  |  |  |
| CC(=O)NC(Cc1ccccc1)C(=O)NCCNC(=O)C(N)Cc1ccc(O)cc1 (stereo in doubt) |  |  |  | 10% |  | 49.5% |  |
| CC(=O)NC(Cc1ccccc1)C(=O)NCCCNC(=O)C(N)Cc1ccc(O)cc1 (stereo in doubt) |  |  |  | 5% |  |  | 8% |
| CC(=O)N[C@H](Cc1ccccc1)C(=O)NCCCNC(=O)C(N)Cc1ccc(O)cc1 (some centres not stated) | 47% | 0.0077 | 4.4 nM | 29.5% |  |  |  |
| CC(=O)N[C@H](Cc1ccccc1)C(=O)NCC(C)(C)NC(=O)C(N)Cc1ccc(O)cc1 (some centres not stated) |  | 21.2 | 4.2 nM | 91.5% |  | 43.5% |  |
| CC(=O)N[C@H](Cc1ccccc1)C(=O)NC(C)(C)CNC(=O)C(N)Cc1ccc(O)cc1 (some centres not stated) |  | 0.27 |  | 42.5% |  | 40% |  |
| CC(=O)NC(Cc1ccccc1)C(=O)NCC(C)(C)NC(=O)C(N)Cc1ccc(O)cc1 (stereo in doubt) |  | 10 | 1.4 nM | 79.3% |  | 47% |  |
